MIC and minimal effective concentration data for 22 compounds are collected here from ChEMBL document CHEMBL1123801, “Synthesis and antifungal activity of new 1-vinylimidazoles” (1987).

The subject of assay [1] is Candida albicans. The experiment in a line: Minimum inhibitory concentration (MIC) against Candida albicans. The assay is classed as functional. The procedure, abridged: (§1)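 Broth microdilution in Sabouraud's glucose broth. Final inocula 1×10^5 cells/mL for the yeast (C. albicans) and 1×10^5 conidia/mL for the mold (A. fumigatus) and the dermatophyte (T. asteroides). MIC read as the fungistatic end point. Lowest value of duplicated experiments.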

Assay [2] concerns Trichophyton benhamiae. The experiment in a line: Minimum inhibitory concentration against Trichophyton asteroides. The assay is classed as functional. Put shortly:
as §1

Another assay deals with Aspergillus fumigatus. The experiment in a line: Minimum inhibitory concentration (MIC) against Aspergillus fumigatus. The assay is classed as functional. Put shortly: as §1
The test system of assay [3] is Candida albicans. The assay is described as follows: Minimum inhibitory concentration against Candida albicans IFO 1388. The assay is classed as functional. Put shortly:
(§2)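 Agar dilution on Sabouraud's glucose agar. Inocula 1×10^6 cells/mL for the yeast strains (C. albicans IFO 1060, 1388) and 1×10^6 conidia/mL for the dermatophytes (T. mentagrophytes IFO 5809, 5810; T. rubrum IFO 5467, 5807). MIC in μg/mL, lowest value of duplicated experiments.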

Assay [4] concerns Trichophyton benhamiae. The experiment in a line: Minimum inhibitory concentration against Trichophyton mentagrophytes IFO 5809. The assay is classed as functional, Arthroderma benhamiae. The procedure, abridged: as §2
Assay [5] concerns Trichophyton benhamiae. The experiment in a line: Minimum inhibitory concentration against Trichophyton mentagrophytes IFO 5810. The assay is classed as functional, Arthroderma benhamiae. The procedure, abridged:
as §2

In assay [6] the test system is Candida albicans. The experiment in a line: Minimum inhibitory concentration against Candida albicans IFO 1060. The assay is classed as functional. The procedure, abridged:
as §2

In assay [7] the test system is Trichophyton rubrum. The experiment in a line: Minimum inhibitory concentration against Trichophyton rubrum IFO 5467. The assay is classed as functional. Put shortly: as §2
For assay [8], the system named is Trichophyton rubrum. The assay is described as follows: Minimum inhibitory concentration against Trichophyton rubrum IFO 5807. The assay is classed as functional. The procedure, abridged:
as §2

The test system of assay [9] is Candida albicans. The assay is described as follows: Inhibition of pseudomycelium formation of Candida albicans. The assay is classed as functional. The settings on record: read-out: MEC. The procedure, abridged:
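C. albicans KE-2 (clinical isolate), final inoculum 1×10^6 yeast cells/mL in EMEM with 20% calf serum. Compounds serially diluted by the microtiter dilution system used for MICs. After incubation, wells Giemsa-stained (5% in phosphate buffer) and examined microscopically. MEC (μg/mL) = lowest concentration preventing typical pseudomycelium formation. Lowest value of duplicated experiments.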

The structures appear in SMILES notation. ≈ marks a conversion by molar mass, not a printed value.

Regarding `C=C(c1ccccc1OCCCSc1ccc(Cl)cc1)n1ccnc1`, the MIC in the assay on Candida albicans [1] turned out to be 25 µg/mL (≈ 67.4 µM); with Trichophyton benhamiae [2], 0.1 µg/mL (≈ 0.27 µM); against Aspergillus fumigatus, 3.1 µg/mL (≈ 8.36 µM).

Take `C=C(c1ccccc1OCc1ccc(Cl)cc1)n1ccnc1`: the MIC with Candida albicans [3] amounted to 12.5 µg/mL (≈ 40.2 µM); against Candida albicans [1], 6.2 µg/mL (≈ 19.9 µM); with Trichophyton benhamiae [4], 1.6 µg/mL (≈ 5.15 µM); with Trichophyton benhamiae [5], 0.8 µg/mL (≈ 2.57 µM); in the assay with Candida albicans [6], 6.3 µg/mL (≈ 20.3 µM); against Trichophyton benhamiae [2], 0.1 µg/mL (≈ 0.322 µM). The MIC was found to be 3.1 µg/mL (≈ 9.97 µM) with Aspergillus fumigatus, 0.8 µg/mL (≈ 2.57 µM) in the assay with Trichophyton rubrum [7] and 0.8 µg/mL (≈ 2.57 µM) against Trichophyton rubrum [8].

As for `CCCOc1ccc(Cl)cc1C(=C(C)C)n1ccnc1`, the MIC with Candida albicans [1] amounted to 25 µg/mL (≈ 86 µM); in the assay on Trichophyton benhamiae [2], 0.2 µg/mL (≈ 0.688 µM); in the assay with Aspergillus fumigatus, 6.3 µg/mL (≈ 21.7 µM). Further, the minimal effective concentration with Candida albicans [9] came to 0.31 µg/mL.

Consider `CCC(CC)=C(c1cc(Cl)ccc1OC)n1cncn1`, for which the MIC against Candida albicans [1] amounted to 100 µg/mL (≈ 343 µM); in the assay on Trichophyton benhamiae [2] it was 0.8 µg/mL (≈ 2.74 µM); in the assay on Aspergillus fumigatus, 100 µg/mL (≈ 343 µM). Further, the minimal effective concentration in the assay with Candida albicans [9] was determined as 1.25 µg/mL.

For `C=C(c1ccccc1OCC(C)C)n1ccnc1`, the MIC is 100 µg/mL (≈ 413 µM) against Candida albicans [1], 0.1 µg/mL (≈ 0.413 µM) in the assay with Trichophyton benhamiae [2] and 1.6 µg/mL (≈ 6.6 µM) against Aspergillus fumigatus. The minimal effective concentration in the assay on Candida albicans [9] was found to be 0.63 µg/mL.

On to `C=C(c1ccccc1OCc1ccc(C(C)C)cc1)n1ccnc1`, for which the results for the MIC against Candida albicans [1], against Trichophyton benhamiae [2] and against Aspergillus fumigatus were 25 µg/mL (≈ 78.5 µM), 3.1 µg/mL (≈ 9.74 µM) and 3.1 µg/mL (≈ 9.74 µM), respectively.

`CCCOc1ccccc1C(=C(C)C)n1ccnc1`: the MIC in the assay on Candida albicans [1] is 12.5 µg/mL (≈ 48.8 µM); in the assay on Trichophyton benhamiae [2] it was 0.2 µg/mL (≈ 0.78 µM); in the assay with Aspergillus fumigatus, 0.8 µg/mL (≈ 3.12 µM). The minimal effective concentration in the assay with Candida albicans [9] turned out to be 0.31 µg/mL.

For the compound `C=C(c1cc(Cl)ccc1OC(C)C)n1ccnc1`, the MIC came out at 50 µg/mL (≈ 190 µM) in the assay on Candida albicans [1], 0.1 µg/mL (≈ 0.381 µM) against Trichophyton benhamiae [2] and 0.8 µg/mL (≈ 3.04 µM) against Aspergillus fumigatus. The minimal effective concentration in the assay on Candida albicans [9] was 5 µg/mL.

As to `C=C(c1ccc(Cl)cc1)n1ccnc1`, the MIC with Candida albicans [1] was determined as 100 µg/mL (≈ 489 µM); with Trichophyton benhamiae [2], 25 µg/mL (≈ 122 µM); against Aspergillus fumigatus, 100 µg/mL (≈ 489 µM). Also, the minimal effective concentration in the assay with Candida albicans [9] is over 20 µg/mL.

Regarding `C=C(c1ccccc1)n1ccnc1`, the minimum inhibitory concentration (MIC) was over 100 µg/mL against Candida albicans [1], 100 µg/mL (≈ 587 µM) against Trichophyton benhamiae [2] and over 100 µg/mL in the assay with Aspergillus fumigatus. Further, in the assay on Candida albicans [9], the minimal effective concentration was over 20 µg/mL.

For the compound `C=C(c1ccccc1OCCC(C)C)n1ccnc1`, the MIC stood at 25 µg/mL (≈ 97.5 µM) with Candida albicans [1], 0.1 µg/mL (≈ 0.39 µM) in the assay on Trichophyton benhamiae [2] and 0.4 µg/mL (≈ 1.56 µM) against Aspergillus fumigatus. Besides, the minimal effective concentration with Candida albicans [9] stood at 0.63 µg/mL.

Regarding `C=C(c1cc(Cl)ccc1OCC(C)C)n1ccnc1`, the values for the MIC in the assay with Candida albicans [1], in the assay on Trichophyton benhamiae [2] and with Aspergillus fumigatus were 50 µg/mL (≈ 181 µM), 0.1 µg/mL (≈ 0.361 µM) and 0.8 µg/mL (≈ 2.89 µM), respectively. The minimal effective concentration in the assay with Candida albicans [9] worked out at 1.25 µg/mL.

Take `CCC(CC)=C(c1cc(Cl)ccc1OCc1ccc(Cl)cc1)n1cncn1`: the MIC in the assay on Candida albicans [1], against Trichophyton benhamiae [2] and in the assay with Aspergillus fumigatus was over 100 µg/mL each time. In addition, in the assay with Candida albicans [9], the minimal effective concentration is 20 µg/mL.

As to `COc1ccc(Cl)cc1/C(=C/c1ccccc1)n1ccnc1`, the minimal inhibitory concentration (MIC) in the assay on Candida albicans [1] was 12.5 µg/mL (≈ 40.2 µM); with Trichophyton benhamiae [2], 6.2 µg/mL (≈ 19.9 µM); against Aspergillus fumigatus, 25 µg/mL (≈ 80.4 µM). Further, in the assay with Candida albicans [9], the minimal effective concentration was over 20 µg/mL.

For `CCC(CC)=C(c1cc(Cl)ccc1OCCC(C)C)n1cncn1`, the MIC is over 100 µg/mL against Candida albicans [1], 0.8 µg/mL (≈ 2.3 µM) with Trichophyton benhamiae [2] and over 100 µg/mL in the assay with Aspergillus fumigatus. For the same compound, in the assay with Candida albicans [9], the minimal effective concentration amounted to 1.25 µg/mL.

As for `CC(C)COc1ccc(Cl)cc1/C(=C\CN(C)C)n1cncn1`, the MIC was over 100 µg/mL against Candida albicans [1], 12.5 µg/mL (≈ 37.3 µM) against Trichophyton benhamiae [2] and over 100 µg/mL against Aspergillus fumigatus. Moreover, the minimal effective concentration in the assay on Candida albicans [9] came out at 0.31 µg/mL.

As for `CCCOc1ccccc1/C(=C\CN(C)C)n1ccnc1`, the values for the MIC in the assay with Candida albicans [1], against Trichophyton benhamiae [2] and in the assay on Aspergillus fumigatus were over 100 µg/mL, 12.5 µg/mL (≈ 43.8 µM) and over 100 µg/mL, respectively. In addition, in the assay with Candida albicans [9], the minimal effective concentration amounted to 0.31 µg/mL.

Turning to `CC(C)COc1ccc(Cl)cc1/C(=C\CN(C)C)n1ccnc1`, the values for the MIC against Candida albicans [1], against Trichophyton benhamiae [2] and against Aspergillus fumigatus were over 100 µg/mL, 0.8 µg/mL (≈ 2.4 µM) and over 100 µg/mL, respectively. For the same compound, in the assay on Candida albicans [9], the minimal effective concentration was 2.5 µg/mL.

Take `CC(C)COc1ccccc1/C(=C\CN1CCOCC1)n1ccnc1`: the MIC in the assay on Candida albicans [1] was over 100 µg/mL; against Trichophyton benhamiae [2], 6.3 µg/mL (≈ 18.5 µM); in the assay with Aspergillus fumigatus, over 100 µg/mL. Further, the minimal effective concentration with Candida albicans [9] was found to be 2.5 µg/mL.

Consider `CN(C)C/C=C(\c1ccccc1OCc1ccc(Cl)cc1)n1ccnc1`, for which the MIC in the assay with Candida albicans [1] is over 100 µg/mL; against Trichophyton benhamiae [2] it was 1.6 µg/mL (≈ 4.35 µM); against Aspergillus fumigatus it was over 100 µg/mL. Also, the minimal effective concentration in the assay with Candida albicans [9] was 1.25 µg/mL.

As for `C=C(c1cccc(OCc2ccc(Cl)cc2)c1)n1ccnc1`, the results for the MIC in the assay with Candida albicans [1], with Trichophyton benhamiae [2] and against Aspergillus fumigatus were 50 µg/mL (≈ 161 µM), 1.6 µg/mL (≈ 5.15 µM) and 12.5 µg/mL (≈ 40.2 µM), respectively. The minimal effective concentration with Candida albicans [9] came to 5 µg/mL.

Turning to `C=C(c1ccccc1N(Cc1ccc(Cl)cc1)C(=O)C(F)(F)F)n1ccnc1`, the MIC stood at 1.6 µg/mL (≈ 3.94 µM) in the assay on Candida albicans [1], 1.6 µg/mL (≈ 3.94 µM) against Trichophyton benhamiae [2] and 50 µg/mL (≈ 123 µM) against Aspergillus fumigatus. The minimal effective concentration in the assay with Candida albicans [9] turned out to be 20 µg/mL.

The term MIC denotes the least concentration at which growth counts as inhibited.
